In the library only some 3.5% were active in any assay of this set; here they are far more common.
PAFAH2 FP inh: inhibitors of human PAFAH2; recombinant PAFAH2, FP-rhodamine activity probe, fluorescence polarization; inhibition, % at 3.39 µM; actives 0.99% (n = 340,000);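 active = inhibition above the mean over all tested compounds plus 3 SD, cut at about 30% in these data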;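 note: inhibitors block probe labeling of enzyme so polarization drops; 0% = enzyme with DMSO and 100% = wells lacking PAFAH2 protein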
Apaf-1 inh: blocks human Apaf-1 apoptosome activity | O14727 | reconstituted apoptosome caspase-3 activity, DEVD-Rh110 fluorescence | inhibition, % at 20 µM | actives 0.71% (n = 330,000) | AID 489030; active = inhibition of at least 40% at 20 µM;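 note: plate controls were DMSO wells for no effect and DEVD-CHO caspase inhibitor wells for full effect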
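Medium: Hepes buffer, pH 7.5 / System: biochemical Apaf-1 apoptosome reconstitution / Measured by: Rh110 fluorescence, excitation 480 nm, emission 540 nm / Times: compound with Apaf-1, dATP, procaspase-3 30 min, then 50 min reaction, room temperature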
PREPL inhibitor: inhibits the human prolyl oligopeptidase-like enzyme | recombinant PREPL, fluorescence polarization activity-based probe | inhibition, % at 5.96 µM | actives 0.68% (n = 320,000); in the data active = inhibition above about 43%;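 note: 0% = enzyme with DMSO and 100% = wells lacking enzyme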
PAFAH1B3 inh: PAFAH1B3 (human) inhibition; Q15102; recombinant PAFAH1B3, FP-rhodamine probe, fluorescence polarization; inhibition, % at 3.39 µM; actives 0.28% (n = 340,000); AID 492972;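 active = inhibition above the screen-wide average of all tested compounds plus 3 SD, cut at about 25% in these data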;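 note: 0% = enzyme with DMSO only and 100% = wells lacking PAFAH1B3 protein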
pPAFAH inh: pPAFAH (human) enzyme inhibition | Q13093 | recombinant pPAFAH, FP-rhodamine probe fluorescence polarization | inhibition, % at 3.39 µM | actives 1.5% (n = 330,000);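 active = inhibition above the mean inhibition across the screen plus 3 SD, cut at about 25% in these data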;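 note: inhibitors block binding of the rhodamine activity-based probe so polarization drops; 0% = enzyme with DMSO and 100% = wells lacking pPAFAH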
Target sequence (Q13093 whole entry, looked up): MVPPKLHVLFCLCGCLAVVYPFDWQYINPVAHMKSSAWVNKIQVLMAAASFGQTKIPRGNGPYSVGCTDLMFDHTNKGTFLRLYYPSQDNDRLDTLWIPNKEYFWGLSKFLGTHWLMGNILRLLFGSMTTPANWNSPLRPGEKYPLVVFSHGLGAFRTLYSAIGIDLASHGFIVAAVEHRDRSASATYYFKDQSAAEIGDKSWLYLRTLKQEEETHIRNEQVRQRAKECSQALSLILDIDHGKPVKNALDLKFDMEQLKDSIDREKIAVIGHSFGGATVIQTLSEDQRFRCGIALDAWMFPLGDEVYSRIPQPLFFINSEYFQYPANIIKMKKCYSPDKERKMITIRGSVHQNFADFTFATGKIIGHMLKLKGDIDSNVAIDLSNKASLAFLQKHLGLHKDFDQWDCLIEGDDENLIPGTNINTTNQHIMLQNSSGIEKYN
PAFAH1B2 inh: blocks human PAF acetylhydrolase 1b catalytic subunit 2 | recombinant PAFAH1B2, FP-rhodamine activity probe, fluorescence polarization | P68402 | AID 492953 | actives 1.2% (n = 340,000) | inhibition, % at 3.39 µM;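 active = inhibition above the mean of all tested compounds plus 3 SD, cut at about 24% in these data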;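 note: 0% = enzyme with DMSO and 100% = wells lacking PAFAH1B2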
PAFAH2 confirm: PAFAH2 (human) inhibition, confirmed | shares compounds with PAFAH2 FP inh | recombinant PAFAH2, FP-rhodamine activity probe, fluorescence polarization | inhibition, % at 3.39 µM | actives 65% (n = 2,300) | AID 493030;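 active = mean inhibition over three repeats above a set limit taken from the earlier primary screen, cut at about 30% in these data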;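 note: inhibitor blocks binding of rhodamine activity probe so polarization falls; 0% = enzyme with DMSO and 100% = wells lacking PAFAH2 protein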
An asterisk follows results filed as active; . = no result given.

SMILES	PAFAH2 FP inh	Apaf-1 inh	PREPL inhibitor	PAFAH1B3 inh	pPAFAH inh	PAFAH1B2 inh	PAFAH2 confirm
N#CCC(=O)Nc1ccc(C(=O)OCC(=O)NC2CCCc3ccccc32)cc1 (centres undefined)	43*	-6	-17	-3	2	-6	38*
COC(=O)Cc1cn(-c2ncc(C(F)(F)F)cc2Cl)c2ccccc12	-1	2	-12	-11	2	1	.
COc1ccc(/C=C/C(=O)OCC(=O)N2CCCCCC2)cc1OC	33*	-9	4	3	4	6	15
O=C(O)c1cccc(-c2nnn(Cc3ccccc3Cl)n2)c1	84*	1	13	0	1	7	2
CN(C)S(=O)(=O)c1cccc(NC(=O)COC(=O)/C=C/c2ccc3c(c2)OCO3)c1	74*	2	6	2	6	-1	62*
COc1ccc2c(c1)C=C(C(=O)OCc1cccnc1)CO2	3	-2	-6	7	1	2	.
CC(C)c1ccc(C(=O)Nc2cccnc2)cc1	-2	-1	7	-5	-4	8	.
Cc1cc(N2CCOCC2)nc2ccc(NC(=O)CCC(=O)N3CCN(c4ccccc4F)CC3)cc12	1	12	33	2	8	5	.
CCC(CO)Oc1cc(NCc2ccc(C)c(C)c2)c2ncn(C(C)C)c2c1 (centres undefined)	-3	34	42	0	19	8	.
CCCC(=O)OCC(=O)Nc1ccc(OC(F)F)cc1	7	-1	-4	1	4	-1	.
CS(=O)(=O)c1ccc(C(=O)OCC(=O)NC2CCS(=O)(=O)C2)cc1[N+](=O)[O-] (centres undefined)	3	-7	7	15	4	-1	.
NC(=O)[C@@H]1CCCN1C(=O)c1ccc2nc(Cc3ccccc3F)oc2c1	10	8	11	-4	2	3	.
O=C(NCC1CCCO1)NC12CC3CC(CC(C3)C1)C2 (centres undefined)	33*	-18	10	0	6	2	27
CN(C)CCCN(C(=O)c1ccc2ccccc2c1)c1nc2cc3c(cc2s1)OCO3	1	20	-9	12	-1	-1	.
CC(=O)c1c(C)[nH]c(C(=O)OCC(=O)Nc2ccc3c(c2)OCCO3)c1C	35*	0	7	5	0	4	20
COc1ccc(Br)cc1CN(C)C(=O)c1cc(Cl)c2c(c1)OCCO2	-12	23	-1	6	-3	-2	.
COc1cc2c(C(F)(F)F)c(-c3ccc(C#N)cc3)oc(=O)c2cc1OC	8	-1	0	-6	0	7	.
CCNS(=O)(=O)c1ccc(C(=O)Nc2ccccc2)cc1	6	-4	4	3	6	3	.
CCN(CC)S(=O)(=O)c1cccc(NC(=O)COC(=O)c2cccs2)c1	61*	-14	1	6	10	4	46*
CCOc1ccccc1NC(=O)COC(=O)CC(C)(C)CC1=NS(=O)(=O)c2ccccc2N1	1	4	-3	-4	4	4	.
Cc1nc2ccc(C(=O)OCc3nnc(-c4ccccc4)o3)cc2nc1C	35*	5	.	14	.	9	18
NC1=NC[C@@H](Cc2ccc(O)cc2)N1CCc1cccc(F)c1	-7	0	5	-4	0	-4	.
O=C(Nc1cccc(Cl)c1Cl)c1ccccc1OCC(=O)N1CCOCC1	6	9	7	-3	4	4	.
COc1cccc(NC(=O)COC(=O)c2c(F)cccc2Cl)c1	61*	-5	9	4	6	4	59*
Cc1cccc(C(=O)O/N=C(\N)Cc2cccc3ccccc23)c1	75*	13	-9	-2	7	5	74*
SMILES	PAFAH2 FP inh	Apaf-1 inh	PREPL inhibitor	PAFAH1B3 inh	pPAFAH inh	PAFAH1B2 inh	PAFAH2 confirm
CCc1ccccc1OCC(=O)Nc1cccc(S(=O)(=O)N2CCCC2)c1	-4	24	.	4	.	4	.
CCc1ccc(NC(=O)Cn2nc(C)n3cccc3c2=O)cc1	3	6	20	-1	-3	2	.
NC(=O)c1ccc(NC(=O)COC(=O)c2ccc3c(c2)OCO3)cc1	4	-12	-4	-9	1	1	.
CC1(C)Cc2c(sc(NC(=O)c3ccc(S(=O)(=O)N4CCCCCC4)cc3)c2C#N)C(C)(C)N1	6	-4	-7	-1	0	2	.
Nc1cccc(-c2cn(-c3cc4cc(C#CC5(O)CCCCC5)ccc4oc3=O)nn2)c1	4	15	13	6	11	5	.
Cc1ccc(S(=O)(=O)/N=C2\C=C(NS(=O)(=O)c3ccccc3)C(=O)c3ccccc32)cc1	30*	.	.	3	.	3	14
Cc1ccc(S(=O)(=O)N2CCOCC2)cc1NC(=O)COC(=O)c1cccc(Cl)c1Cl	41*	.	.	-1	.	3	27
COc1cccc(CC(=O)OCC(=O)NC2(C#N)CCCCC2)c1	32*	1	-4	4	14	1	14
CCOC(=O)C1CCCN(S(=O)(=O)c2ccc3c4c2CC(=O)N4CC(C)S3)C1 (centres undefined)	35*	38	17	3	16	-3	18
O=C(CNc1ccc(Cl)c(C(F)(F)F)c1)N1CCN(S(=O)(=O)c2ccccc2)CC1	45*	.	.	1	.	1	25
C=CCn1c(C)cc(C(=O)COC(=O)/C=C/c2cccc(OC)c2)c1C	55*	18	-3	8	10	2	46*
CSc1ccc(/C=C/C(=O)OCC(=O)N2CCc3ccccc32)cc1	-1	-5	-2	-10	0	0	.
CCNc1ccc(C(=O)OCC(=O)NC(C)c2ccccc2)cc1[N+](=O)[O-] (centres undefined)	83*	2	-2	9	5	9	73*
Cc1ccc(NC(=O)COC(=O)c2cccc(N3C(=O)c4ccccc4C3=O)c2)cc1	38*	-13	-3	2	11	3	27
O=C(COC(=O)c1cccnc1Cl)Nc1ccc2c(c1)OCCO2	36*	0	-3	9	6	-1	30*
O=C(NC1CCCN(C2Cc3ccccc3C2)C1)c1ccc(F)cc1Cl (centres undefined)	42*	6	-33	1	2	2	16
Cc1ccc(C)c(COc2coc(CN3CCN(C(=O)c4ccco4)CC3)cc2=O)c1	-1	6	8	20	1	4	.
O=C(COC(=O)C1=COCCO1)Nc1ccccc1	79*	1	2	1	7	4	68*
CCCC(Oc1ccc(Br)cc1)c1nc2c3cc(OC)c(OC)cc3nc(=S)n2[nH]1 (centres undefined)	33*	2	9	13	10	15	22
Cn1c(=O)c(NC2CCCCC2)c2c3c(cccc31)C(=O)c1ccccc1-2	10	4	.	14	.	5	.
